Experimental data taken from the EternaBench riboswitch data.

System: MS2 coat protein
Test: apparent Kd, MS2 coat protein; higher = weaker binding; RNA-MaP array; FMN 200 µM where present
How it was run: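 The titrant was SNAP-549-labelled MS2 coat protein, run from 0.7 or 1.5 nM in doubling steps to 3 µM. It was applied to designs transcribed by stalled E. coli RNA polymerase on Illumina sequencing-chip clusters, without ligand first and then with constant ligand, in 100 mM Tris-HCl pH 7.5, 80 mM KCl, 4 mM MgCl2, BSA, DTT, yeast tRNA and Tween-20. The apparent Kd is the median of filtered per-cluster binding-curve fits, with green signal normalised to red-channel RNA signal and control-cluster median Fmax.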

[1] = designed as: ON switch for flavin mononucleotide, no ligand
[2] = ligand present: flavin mononucleotide, designed as: ON switch for flavin mononucleotide
[3] = designed as: OFF switch for flavin mononucleotide, no ligand
[4] = ligand present: flavin mononucleotide, designed as: OFF switch for flavin mononucleotide

Sequence	apparent Kd [1]	apparent Kd [2]	apparent Kd [3]	apparent Kd [4]
ACUGACAUGAGGAUCACCCAUGUCUUGGAUAGGCCAAAUUCACAGGAUAUGCAUGAGGACAGCGUGCAGAAGGGUGAUGCAAUG	54.6 nM	25.5 nM	–	–
ACCGAACAUGAGGAUCACCCAUGUGAGGAUAUAGACGCGUAUUUAACGCGUAACAAAACUAGAAGGCACUGGGC	–	–	27.2 nM	16.1 nM
CAGAAGUCAGGAUAUGCAUGGCGGGACUUGCGUCGUGGCGUGCAGAAGGGACAUGAGGAUCACCCAUGUAAAGG	–	–	174 nM	300 nM
AGCUGGUGACAGCAAGAAACUUCACAUGAGGAUCACCCAUGUAGAAGGCUGUACGGUUACCGUACAGAGGAUAUACAUGAAAAG	–	–	9.49 nM	26.8 nM
CAGGUAGACUGAGGAUAUACAAAAGACCUAGUCUAUCUAGGUCACAUCACAUGAGGAUCACCCAUGUAGAAGGCAGUCUGCCUG	–	–	16.2 nM	27.1 nM
UCCGAACAUGAGGAUCACCCAUGUGAGGAUAUAGACGUGAAUUAAACACGUAACAAAACUAGAAGGCACUGGGC	–	–	14.7 nM	13.2 nM
UCAAAUACUGAGGAUAUAACGACUGAAUCCGCGUUAGAAGGUAGUACAUGAGGAUCACCCAUGUCAACCAGAGG	–	–	–	18.7 nM
AAAACGCGGGAGAAGGCCACUUACCGUUACAUGGACGUGAGAAAUAAAUGGAGGAUAUCCCUACAUGAGGAUCACCCAUGUAAU	412 nM	103 nM	–	–
GGAUGAGCAAUAGGAUAUGCUGGGAUUGAAUGGGUAGAAGGAUUUCUAGUGGGAAAGACAUGAGGAUCACCCAUGUCGCGGCCC	23.8 nM	25.3 nM	–	–
UAAAGACAUGAGGAUCACCCAUGUGAGGAUAUCGGAGGUGACGGAGCGUCGAGUUCGGCGAGAAGGCGCAGGAA	–	–	81 nM	53.9 nM
GGUACUCAAAGAGUACCAAUACGAACAUGAGGAUCACCCAUGUAGGAUAUGCUAUCGAAACGAUAGCAGAAGGACAUGUGCCUU	–	–	26.4 nM	218 nM
GGAUACGACAGAGGAUAUACGUGCUAGAGAUACUAGCAAAAUUUCCUCACAUGAGGAUCACCCAUGUAGAAGGCUGUCCUAUCG	–	–	16.2 nM	337 nM
UGAUUGAGAUUGUAGGAUAUUGGAAAAGCCACAUGAGGAUCACCCAUGUCAAAAAAAAAAAAAAACAAGAAGGGCGGUUUUAGUUA	72.9 nM	61.8 nM	–	–
CGAUGUUGUGUCAGGAUAUGCGUUGCGAAAGCAAUGUAGAAGGGACAUGAGGAUCACCCAUGUUCUAACCAUCG	–	–	12.4 nM	15.8 nM
UAGAUGGGAGGAUAUACGUAGAUGCAGGUUCGUGUGGUGCUACAUGAGGAUCACCCAUGUAGAAGGCCCGUCUU	–	–	14.8 nM	48.9 nM
AGCUGACGAGGAUAUACAUGAGGAUCACCCAUGUUGGUCAAGCGACGAUAGUCGCAAUGUAGAAGGUGUCAGCU	–	–	138 nM	565 nM
GUACUGUAGUGAGGAUAUACGAGUACGAUAGUACGGCGAUCCAAUUAUACAUGAGGAUCACCCAUGUAGAAGGCACUUCAGUAC	–	–	9.93 nM	41.1 nM
AAACAUGUCCGAGGAUAUCUGAGAUCAUUUUCAAGAGAAGGCGGACAUGAGGAUCACCCAUGUCUCUCCUCAUCAACUCUAAAU	–	–	5.99 nM	36.9 nM
CGAUAACCACAGAAGGCCCGGGACAUGAGGAUCACCCAUGUAGAAAGUGGGAGGAUAUGUGUACGCGGCAUGCUGACCUCGUGA	210 nM	28.6 nM	–	–
CGCUGUUGCGCAGGAUAUGCAUUGGAUUACAAUGCAGAAGGGCGAUUACAUGAGGAUCACCCAUGUGUAGACAGUGAAGAAGAG	300 nM	37.2 nM	–	–
AUUAUUGACGAAGGAUAUGGAUACAUGAGGAUCACCCAUGUAUAAUUUGUGUUCUUAUAUUUGAUCCAGAAGGUCGUUGUUUAU	–	–	35.8 nM	54.6 nM

Sequence	apparent Kd [1]	apparent Kd [2]	apparent Kd [3]	apparent Kd [4]
CCGAGAAGGAGAGGAUAUGGACAUGAGGAUCACCCAUGUACAUGGGAAUAUAUACUGAAUUUUUACUAGAAGGCUUACAUAAAU	–	–	17.8 nM	14 nM
AAGCAAGCAGGGAUGCUUCGUAGGGAGGAUAUCUGACUGGGCGGACAUGAGGAUCACCCAUGUACAGAGAAGGCCCAAAACAAC	–	–	376 nM	61.6 nM
GAAUAGGCAGGAUAUACAUGAGGAUCACCCAUGUGCUUGCGAUAGGCACGUGAACAACGUAGAAGGGCCUUAAC	–	–	33.2 nM	149 nM
ACAUACAUUCGAGGAUAUCGGUGAUUAAUUUUACGAGAAGGCGAUAUAAGAUAUAAUAUUUUAGACAUGAGGAUCACCCAUGUA	25.5 nM	22.9 nM	–	–
AUGCGUGGCUAGGAUAUCGAGGAAUCUAGCCAGCGAGAAGGAGCCACAUGAGGAUCACCCAUGUGGUGAACCUC	–	–	22.8 nM	17.6 nM
GAGUAGUUGAAAGGAUAUUGAUUGUUAUAGAAUCAAGAAGGUUCUAACAUGAGGAUCACCCAUGUAGGACUAUUCCUGUGUAUC	12.3 nM	9.66 nM	–	–
GUCAGCUCGUGAGGAUAUACAACACUGCUUCGGCAGUGAAUUAAGAUCACAUGAGGAUCACCCAUGUAGAAGGCACGAGCUGAU	–	–	17 nM	325 nM
GCACGGUAUGUAGGAUAUGCAUAGCAUUGCUAUGCAGAAGGACAUGAGGAUCACCCAUGUAUGUAUUCCAUACAUUUCCCGUGC	–	–	5.73 nM	5.74 nM
CAUUUGUGAGGAUAUCAGGUGUGCUAGCGUACUGGUACAUCUGAGAAGGCACAUGAGGAUCACCCAUGUUCCUU	–	–	12.8 nM	30 nM
GGAUGACAAAGUCAUCCUAAACGAACAUGAGGAUCACCCAUGUAGGAUAUGCUACUGAAACAGUAGCAGAAGGACAUGUGCCUU	–	–	31.1 nM	211 nM
GGACAUUUACAGAAGGGCAAGUUGGAUCGCGGAUAACGCGAUCCGACUUGCAGGAUAUGUUGAACAUGAGGAUCACCCAUGUCU	7.99 nM	8.52 nM	–	–
CCAUGGCUGUGAGGAUAUGUCUGACAAAGUCAGACAGAAGGUACAUGAGGAUCACCCAUGUGAAGAAAACCACAUUUGCCAUGG	–	–	6 nM	6.44 nM
GCCGGCUAAUGAGGAUAUGGCACCUUAUUGGUGCCAGAAGGCAUGUCAAUUGACAUGAGGAUCACCCAUGUAUUAUAGUUGGCG	422 nM	115 nM	–	–
CGGAUCAAUACAGGAUAUGGUGACGCACAUGAGGAUCACCCAUGUCCGCAGCGUGCUAAGCACGCCCAGAAGGGUAUUGAUUCG	738 nM	68.3 nM	–	–
GUCAGCUCGUGAGGAUAUACAACACUGCUUCGGCAGUGUAUUAAGAUCACAUGAGGAUCACCCAUGUAGAAGGUACGAGCUGAU	–	–	8.56 nM	82.9 nM
GUCAACUCGUGAGGAUAUACAACACUGCUUCGGCAGUGUAUUAAGAUCACAUGAGGAUCACCCAUGUAGAAGGCACGAGCUGAU	–	–	14.4 nM	214 nM
ACCUCACAUGAGGAUCACCCAUGUCAGGAUAUACAAACCGUGUAAAGACACGGUCGUAGUAGAAGGGACUAUGG	–	–	68 nM	18.7 nM
UGCGACCUAGGAUAUACAUGAGGAUCACCCAUGUGAUUCGGUGGCGCGAUCCUUGAAAGUAGAAGGAGGAGCAA	–	–	40.1 nM	35.3 nM
UACCUAUUUAUGGUAUUUCAAUAUGAGGAUAUCAUUUAUUUAUACAUGAGGAUCACCCAUGUUACUGAGAAGGCAUAUUUAAUA	11.4 nM	6.01 nM	–	–
AAGUUUAACGAAGGAUAUGGUUACAUGAGGAUCACCCAUGUAUUUUUUGUGAUCUUGAAAUAGUUCCAGAAGGUCGUAUACAUA	–	–	138 nM	359 nM
AUCAGCUUGUCAGGAUAUGCGUGUCAACGAAAGUUGACAAUCUUAAUAACAUGAGGAUCACCCAUGUAGAAGGGACGAGCUGAU	–	–	17.1 nM	17.9 nM
